Measured values from ChEMBL document CHEMBL1126270, “Synthesis of 3-[(2,3-dihydro-1,1,3-trioxo-1,2-benzisothiazol-2-yl)alkyl] 1,4-dihydropyridine-3,5-dicarboxylate derivatives as calcium channel modulators” (J Med Chem, 1992).

What was measured:
Rattus norvegicus [1] = species on record: Rattus norvegicus; test: Compound evaluated for reducing diastolic blood pressure spontaneously hypertensive rats.; format: functional; details: Artery
Procedure, shortened: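 Male SHR (Okamoto strain, 290 ± 30 g) under sodium pentobarbitone anaesthesia (70 mg/kg ip) with tracheal cannulation. Arterial pressure recorded from the left carotid artery. Bolus iv via right femoral vein in PEG-400 (0.1 mL/kg), cumulative doses of 1, 3, 6, 10, 20 and 30 μg/kg, each followed for 15 min. ED25 for lowering diastolic pressure estimated.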

Oryctolagus cuniculus [2] = species on record: Oryctolagus cuniculus; test: Recovery of the initial contraction of rabbit aortic strips, blocked at 10e-7 M concentration.; details: Aorta
Rattus norvegicus [3] = species on record: Rattus norvegicus; test: Reducing systolic blood pressure in spontaneously hypertensive rats.; format: functional; details: Artery
Procedure, shortened: (§1)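 Conscious SHR trained 2 weeks, warmed at 31 ± 1 °C for 2 h; tail plethysmography SBP, mean of five readings; only rats above 170 mmHg used. After 24 h fasting, 20 mg/kg by gavage in 20% PEG-400/0.5% methylcellulose (10 mL/kg); SBP change read 1 h post-dose, n = 12.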

Rattus norvegicus [4] = species on record: Rattus norvegicus; test: Duration of action in spontaneously hypertensive rats.; format: functional
Procedure, shortened: (§2)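 Anesthetized (pentobarbitone 70 mg/kg ip) Okamoto SHR, 290 ± 30 g; carotid pressure, femoral vein dosing. Cumulative increasing iv bolus doses of 1, 3, 6, 10, 20, 30 µg/kg in PEG-400 (0.1 mL/kg), each recorded 15 min; ED25 for lowering SBP and DBP and duration of hypotensive action estimated.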

Oryctolagus cuniculus [5] = species on record: Oryctolagus cuniculus; test: Inhibition of electrically stimulated rabbit left atria contraction.; format: functional
Procedure, shortened: (§3)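 Rabbit left atria electrically driven (1 Hz, 10 ms, twice threshold voltage), equilibrated 1–1.5 h. Compounds added cumulatively (10^-10–10^-6 M), diluted from DMSO stocks into Krebs–Henseleit, final DMSO <0.1%. Isometric force recorded; IC50 from contractile force relative to initial control values, with 95% confidence limits.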

Rattus norvegicus [6] = test: Systolic blood pressure after administration of a single oral dose (20 mg/kg); format: functional
Procedure, shortened: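 Conscious SHR trained for 2 weeks; systolic pressure by tail plethysmography after 2 h at 31 ± 1 °C, each reading the mean of five determinations. Only rats with basal >170 mmHg were used. After 24 h fasting, dosed by gavage in 20% PEG-400 in 0.5% aqueous methylcellulose (10 mL/kg). % change from basal at 1 h; mean ± SE, n = 12.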

[7] = target: T1, Voltage-dependent L-type calcium channel subunit alpha-1C (Oryctolagus cuniculus, UniProt P15381); test: Selectivity index was measured as the IC50 needed to depress the heart beat divided by IC50 needed to block [Ca2+] contractions in rabbit aortic strips; format: functional, tissue-based, Aorta
Oryctolagus cuniculus [8] = species on record: Oryctolagus cuniculus; test: Blockade of calcium-evoked contractions evaluated in depolarized rabbit aortic strips; format: functional; details: Aorta
Procedure, shortened: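 Male New Zealand rabbit thoracic aorta, helicoidal strips, 2.5 g preload, Krebs–bicarbonate, 37 °C, 95% O2/5% CO2, pH 7.4. After 1 h equilibration, depolarized with 35 mM K+; 1.5 mM Ca2+ added 10 min later, repeated until reproducible. Compound at increasing concentrations from 20 min before and during Ca2+ addition; responses normalized to initial tension; IC50 by Finney method.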

Oryctolagus cuniculus [9] = species on record: Oryctolagus cuniculus; test: Inhibition of electrically stimulated rabbit left atria contraction; format: functional; procedure, shortened: as §3
Oryctolagus cuniculus [10] = species on record: Oryctolagus cuniculus; test: Relative potency evaluated (relative potency = IC50 of compound / IC50 of nifedipine) in rabbit; format: functional
Rattus norvegicus [11] = test: Systolic blood pressure after administration of a single oral dose (20 mg/kg) in spontaneously hypertensive rats.; format: functional; procedure, shortened: as §1
Rattus norvegicus [12] = species on record: Rattus norvegicus; test: Compound evaluated for reducing diastolic blood pressure in spontaneously hypertensive rats.; format: functional; details: Artery; procedure, shortened: as §2
Oryctolagus cuniculus [13] = species on record: Oryctolagus cuniculus; test: Relative potency was evaluated. (relative potency = IC50 of compound / IC50 of nifedipine); format: functional
[14] = target: T1, Voltage-dependent L-type calcium channel subunit alpha-1C; details: rabbit, Aorta
[15] = target: T1, Voltage-dependent L-type calcium channel subunit alpha-1C; test: Blockade of calcium-evoked contractions in depolarized aortic strips; format: functional, tissue-based, Aorta
Rattus norvegicus [16] = test: Systolic blood pressure after administration of a single oral dose (20 mg/kg) in spontaneously hypertensive rats; format: functional; procedure, shortened: as §1
Oryctolagus cuniculus [17] = species on record: Oryctolagus cuniculus; test: Maximum contractile force in rabbit aorta strips; format: functional
Procedure, shortened: (§4)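 Rabbit aortic strips, after equilibration in Ca2+-free Krebs, switched to buffer with 10 mM K+. Repeated 1.5 mM Ca2+ pulses until reproducible. Increasing compound concentrations each given 10 min before a further 1.5 mM Ca2+ pulse. Maximum contractile force (mg) taken as vasoconstrictor effect; data as mean ± SEM at 10^-6 M.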

Oryctolagus cuniculus [18] = species on record: Oryctolagus cuniculus; test: Compound was evaluated for contraction on Electrically driven Rabbit left atria. at 10e-6 M; format: functional
Rattus norvegicus [19] = test: Effect (iv, 100 ug/kg) on diastolic blood pressure in anesthetized normotensive rat; format: functional, Artery
Procedure, shortened: (§5)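 Male Wistar rats, 290 ± 30 g, pentobarbitone anesthesia (70 mg/kg ip), tracheal cannulation. Carotid arterial pressure recorded, dosing via femoral vein. Bolus iv of 0.1 mg/kg in PEG-400 (0.1 mL/kg); effects recorded continuously for 15 min; peak rise in mmHg above basal.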

Oryctolagus cuniculus [20] = species on record: Oryctolagus cuniculus; test: Compound was evaluated for contraction on Electrically driven Rabbit left atria. at 10e-8 M; format: functional
Oryctolagus cuniculus [21] = species on record: Oryctolagus cuniculus; test: Compound was evaluated for contraction on Electrically driven Rabbit left atria. at 10e-7 M; format: functional
Rattus norvegicus [22] = species on record: Rattus norvegicus; test: Compound evaluated for reducing diastolic blood pressure normotensive rats.; format: functional, Artery
Rattus norvegicus [23] = test: Effect (iv, 100 ug/kg) on systolic blood pressure in anesthetized normotensive rat; format: functional, Artery; procedure, shortened: as §5
Oryctolagus cuniculus [24] = species on record: Oryctolagus cuniculus; test: Compound was tested in vitro for its effect on maximum contractile force in rabbit aorta strips; format: functional; procedure, shortened: as §4
Rattus norvegicus [25] = species on record: Rattus norvegicus; test: Compound evaluated for reducing diastolic blood pressure in normotensive rats.; format: functional, Artery

T1 sequence (P15381 whole entry): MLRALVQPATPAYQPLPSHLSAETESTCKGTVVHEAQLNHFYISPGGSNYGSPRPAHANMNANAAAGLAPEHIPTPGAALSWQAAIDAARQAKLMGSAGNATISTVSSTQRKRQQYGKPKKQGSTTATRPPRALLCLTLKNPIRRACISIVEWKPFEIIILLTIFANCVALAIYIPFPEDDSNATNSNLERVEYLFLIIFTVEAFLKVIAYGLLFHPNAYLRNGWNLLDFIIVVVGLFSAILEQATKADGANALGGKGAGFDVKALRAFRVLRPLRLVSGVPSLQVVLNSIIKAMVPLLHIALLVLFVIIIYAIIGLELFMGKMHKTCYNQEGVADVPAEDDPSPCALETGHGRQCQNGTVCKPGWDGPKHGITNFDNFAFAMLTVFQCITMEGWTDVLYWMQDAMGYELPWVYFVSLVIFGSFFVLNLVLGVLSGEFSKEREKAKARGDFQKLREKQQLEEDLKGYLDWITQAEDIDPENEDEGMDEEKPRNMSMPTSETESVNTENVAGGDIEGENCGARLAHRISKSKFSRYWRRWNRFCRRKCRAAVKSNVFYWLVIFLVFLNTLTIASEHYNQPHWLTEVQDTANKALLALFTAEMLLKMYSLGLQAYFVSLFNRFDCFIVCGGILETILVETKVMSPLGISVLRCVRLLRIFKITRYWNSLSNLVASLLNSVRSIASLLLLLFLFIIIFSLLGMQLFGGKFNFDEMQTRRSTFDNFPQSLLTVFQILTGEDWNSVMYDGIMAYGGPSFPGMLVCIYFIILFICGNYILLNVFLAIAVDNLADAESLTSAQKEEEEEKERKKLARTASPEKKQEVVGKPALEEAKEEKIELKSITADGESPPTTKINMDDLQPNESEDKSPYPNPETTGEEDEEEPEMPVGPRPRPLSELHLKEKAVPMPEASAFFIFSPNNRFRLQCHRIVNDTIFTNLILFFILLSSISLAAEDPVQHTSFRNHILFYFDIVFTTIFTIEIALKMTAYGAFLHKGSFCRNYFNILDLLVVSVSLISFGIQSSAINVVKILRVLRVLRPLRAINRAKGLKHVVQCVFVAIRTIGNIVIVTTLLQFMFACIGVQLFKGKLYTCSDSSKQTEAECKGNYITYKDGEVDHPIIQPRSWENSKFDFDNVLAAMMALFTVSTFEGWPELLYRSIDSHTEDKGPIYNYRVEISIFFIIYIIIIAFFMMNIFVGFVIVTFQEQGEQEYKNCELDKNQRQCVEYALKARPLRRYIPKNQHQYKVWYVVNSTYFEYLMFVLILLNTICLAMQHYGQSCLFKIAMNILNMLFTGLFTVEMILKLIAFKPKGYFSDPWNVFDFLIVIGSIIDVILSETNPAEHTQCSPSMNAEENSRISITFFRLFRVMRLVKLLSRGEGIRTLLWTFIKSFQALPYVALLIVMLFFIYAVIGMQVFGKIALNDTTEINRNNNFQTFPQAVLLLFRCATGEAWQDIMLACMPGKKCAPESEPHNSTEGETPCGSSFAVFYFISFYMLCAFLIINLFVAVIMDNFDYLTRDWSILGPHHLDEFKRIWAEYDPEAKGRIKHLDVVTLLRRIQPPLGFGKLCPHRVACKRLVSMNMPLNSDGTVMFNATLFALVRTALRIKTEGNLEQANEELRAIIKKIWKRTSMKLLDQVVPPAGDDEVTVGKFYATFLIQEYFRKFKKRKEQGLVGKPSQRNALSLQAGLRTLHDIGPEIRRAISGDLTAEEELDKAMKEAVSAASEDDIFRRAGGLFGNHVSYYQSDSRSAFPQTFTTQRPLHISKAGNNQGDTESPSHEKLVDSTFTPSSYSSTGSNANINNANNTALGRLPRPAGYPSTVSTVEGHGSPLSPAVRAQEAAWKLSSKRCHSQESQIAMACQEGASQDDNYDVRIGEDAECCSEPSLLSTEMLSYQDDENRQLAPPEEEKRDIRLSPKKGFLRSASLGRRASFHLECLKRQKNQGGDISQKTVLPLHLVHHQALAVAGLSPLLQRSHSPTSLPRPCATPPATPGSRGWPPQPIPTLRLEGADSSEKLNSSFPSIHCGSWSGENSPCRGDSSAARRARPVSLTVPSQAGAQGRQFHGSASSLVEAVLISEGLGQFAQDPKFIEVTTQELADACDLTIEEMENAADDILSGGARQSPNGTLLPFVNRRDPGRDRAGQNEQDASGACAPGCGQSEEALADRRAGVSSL

Compound | Recovery (Oryctolagus cuniculus [2]) | IC50 (Oryctolagus cuniculus [5]) | Selectivity index [7] | IC50 (Oryctolagus cuniculus [8]) | Relative potency (Oryctolagus cuniculus [10]) | Max contractile force (Oryctolagus cuniculus [17]) | further results
COC(=O)C1=C(C)NC(C)=C(C(=O)OC)C1c1ccccc1[N+](=O)[O-] [NIFEDIPINE] | 71.6% | 113 nM |  |  |  |  | ED25 (Rattus norvegicus [1]): 0.031 mg/kg; ED25 (Rattus norvegicus [3]): 0.033 mg/kg; Duration (Rattus norvegicus [4]): 3 min; SBP change (Rattus norvegicus [6]): 35%
CCO/C(O)=C1\C(C)=NC(C)=C(C(=O)OCCN2C(=O)c3ccccc3S2(=O)=O)C1c1ccccc1C(F)(F)F (stereo not given) | 14.5% |  | 152 | 0.5 nM | 5.8 |  | IC50 (Oryctolagus cuniculus [9]): 74.4 nM
CC1=NC(C)=C(C(=O)OCCN2C(=O)c3ccccc3S2(=O)=O)C(c2ccccc2C(F)(F)F)/C1=C(\O)OC(C)C (stereo not given) | 0.5% | 102 nM | 103 | 1 nM | 2.5 |  | SBP change (Rattus norvegicus [11]): 37%; ED25 (Rattus norvegicus [3]): 0.009 mg/kg; Duration (Rattus norvegicus [4]): >15 min; ED25 (Rattus norvegicus [12]): 0.008 mg/kg
CC1=NC(C)=C(C(=O)OCCN2C(=O)c3ccccc3S2(=O)=O)C(c2cccc([N+](=O)[O-])c2)/C1=C(\O)OC(C)(C)C (stereo not given) | 0% |  | 72 | 1.6 nM | 1.8 |  | SBP change (Rattus norvegicus [11]): 25%; IC50 (Oryctolagus cuniculus [9]): 115 nM
CC1=NC(C)=C(C(=O)OCCN2C(=O)c3ccccc3S2(=O)=O)C(c2cccc([N+](=O)[O-])c2)/C1=C(\O)OC(C)C (stereo not given) | 0% | 37 nM | 137 | 0.3 nM | 9.7 |  | SBP change (Rattus norvegicus [11]): 20%
CC1=NC(C)=C(C(=O)OCN2C(=O)c3ccccc3S2(=O)=O)C(c2cccc([N+](=O)[O-])c2)/C1=C(\O)OCC1CCCO1 (stereo not given) | 27.2% |  |  |  |  |  | Relative potency (Oryctolagus cuniculus [13]): 0.1; T1/2 [14]: 9.6 min; IC50 [15]: 25.1 nM
CO/C(O)=C1\C(C)=NC(C)=C(C(=O)OCCCN2C(=O)c3ccccc3S2(=O)=O)C1c1cccc(Cl)c1Cl (stereo not given) | 0% |  | 686 | 0.8 nM | 3.6 |  | SBP change (Rattus norvegicus [16]): 35%; ED25 (Rattus norvegicus [3]): 0.012 mg/kg; Duration (Rattus norvegicus [4]): >15 min; ED25 (Rattus norvegicus [12]): 0.01 mg/kg; IC50 (Oryctolagus cuniculus [9]): 521 nM
CC1=NC(C)=C(C(=O)OCCN2C(=O)c3ccccc3S2(=O)=O)C(c2cccc([N+](=O)[O-])c2)/C1=C(\O)OCC1CCCO1 (stereo not given) |  |  |  | 107 nM | <0.1 | 570 mg | 
CC1=NC(C)=C(C(=O)OCCN2C(=O)c3ccccc3S2(=O)=O)C(c2ccccc2Cl)/C1=C(\O)OCC1CCCCO1 (stereo not given) |  |  |  | 348 nM | <0.1 | 510 mg | 
CC1=NC(C)=C(C(=O)OCCN2C(=O)c3ccccc3S2(=O)=O)C(c2cccc(Cl)c2Cl)/C1=C(\O)OC(C)C (stereo not given) | 0% | 686 nM | 2744 | 0.3 nM | 10 |  | SBP change (Rattus norvegicus [16]): 8%
COC(=O)C1=C(C)NC(C)=C([N+](=O)[O-])C1c1ccccc1C(F)(F)F (stereo not given) |  |  |  |  |  | 2570 mg | Contraction (Oryctolagus cuniculus [18]): 471.4%; DBP (Rattus norvegicus [19]): 53.3; Contraction (Oryctolagus cuniculus [20]): 97.8%; Contraction (Oryctolagus cuniculus [21]): 232.2%; DBP change (Rattus norvegicus [22]): 53.3%; SBP (Rattus norvegicus [23]): 100
CC1=NC(C)=C(C(=O)OCN2C(=O)c3ccccc3S2(=O)=O)C(c2ccccc2[N+](=O)[O-])/C1=C(\O)OCC1CCCO1 (stereo not given) | 44.5% | 286 nM |  |  |  |  | Relative potency (Oryctolagus cuniculus [13]): 0.1; T1/2 [14]: 8.7 min; IC50 [15]: 38 nM
CC1=NC(C)=C(C(=O)OCCCN2C(=O)c3ccccc3S2(=O)=O)C(c2ccccc2C(F)(F)F)/C1=C(\O)OCC1CCCCO1 (stereo not given) | 5% |  | 121 | 1.4 nM | 2.1 |  | IC50 (Oryctolagus cuniculus [9]): 168 nM
CO/C(O)=C1\C(C)=NC(C)=C(C(=O)OCCN2C(=O)c3ccccc3S2(=O)=O)C1c1ccccc1Cl (stereo not given) |  |  |  | > 1000 nM |  | 610 mg | 
CC1=NC(C)=C(C(=O)OCCCN2C(=O)c3ccccc3S2(=O)=O)C(c2cccc(Cl)c2Cl)/C1=C(\O)OC(C)C (stereo not given) | 0% | 157 nM | 75 | 2.1 nM | 1.4 |  | SBP change (Rattus norvegicus [16]): 11%
CC1=NC(C)=C(C(=O)OCCN2C(=O)c3ccccc3S2(=O)=O)C(c2cccc([N+](=O)[O-])c2)/C1=C(\O)OCC1CCCCO1 (stereo not given) |  |  |  | > 1000 nM |  | 1940 mg | Contraction (Oryctolagus cuniculus [18]): 141.2%; Max contractile activity (Oryctolagus cuniculus [24]): 1940 mg; DBP (Rattus norvegicus [19]): 40; Contraction (Oryctolagus cuniculus [20]): 114%; Contraction (Oryctolagus cuniculus [21]): 129.6%; DBP change (Rattus norvegicus [25]): 40%; SBP (Rattus norvegicus [23]): 58.1
CC1=NC(C)=C(C(=O)OCCN2C(=O)c3ccccc3S2(=O)=O)C(c2ccccc2[N+](=O)[O-])/C1=C(\O)OCC1CCCCO1 (stereo not given) |  |  |  | > 1000 nM |  | 990 mg | 
CC1=NC(C)=C(C(=O)OCCCN2C(=O)c3ccccc3S2(=O)=O)C(c2ccccc2[N+](=O)[O-])/C1=C(\O)OC(C)C (stereo not given) | 0.2% |  | 15 | 1.2 nM | 2.4 |  | IC50 (Oryctolagus cuniculus [9]): 18.6 nM
CC1=NC(C)=C(C(=O)OCCN2C(=O)c3ccccc3S2(=O)=O)C(c2cccc(Cl)c2Cl)/C1=C(\O)OC(C)(C)C (stereo not given) | 0% | 281 nM | 122 | 2.3 nM | 1.3 |  | SBP change (Rattus norvegicus [16]): 36%; ED25 (Rattus norvegicus [3]): 0.014 mg/kg; Duration (Rattus norvegicus [4]): >15 min; ED25 (Rattus norvegicus [12]): 0.011 mg/kg
CCO/C(O)=C1\C(C)=NC(C)=C(C(=O)OCCCN2C(=O)c3ccccc3S2(=O)=O)C1c1cccc(Cl)c1Cl (stereo not given) | 0% | 353 nM | 200 | 1.8 nM | 1.6 |  | SBP change (Rattus norvegicus [16]): 36%; ED25 (Rattus norvegicus [3]): 0.015 mg/kg; Duration (Rattus norvegicus [4]): 2 min; ED25 (Rattus norvegicus [12]): 0.012 mg/kg
CC1=NC(C)=C(C(=O)OCN2C(=O)c3ccccc3S2(=O)=O)C(c2ccccc2[N+](=O)[O-])/C1=C(\O)OC(C)C (stereo not given) |  |  |  |  |  |  | Relative potency (Oryctolagus cuniculus [13]): 2.1; IC50 [15]: 1.4 nM
CO/C(O)=C1\C(C)=NC(C)=C(C(=O)OCCN2C(=O)c3ccccc3S2(=O)=O)C1c1ccccc1C(F)(F)F (stereo not given) |  |  |  | > 1000 nM |  | 420 mg | 
